Measurements as given in ChEMBL document CHEMBL1127482 (J Med Chem, 1994).
*1 amine or outer side, *2 acyl side, *3 side chain or, on linkers, in order; H or OH if unused. Where a SMILES comes first, the peptide text is derived from it. Bridges are numbered along the chain shown (N, C = ends). X1 = O=C(CC1(S[*:2])CCCCC1)[*:1]

Tests used:
[1] = target: Integrin alpha-IIb/beta-3 (Homo sapiens, UniProt P05106+P08514); experiment: Binding affinity against integrin alpha 2b-beta 3 in enzyme linked immunosorbent assay (ELISA); type: protein-complex assay
In short: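 Purified human platelet αIIbβ3 (from outdated platelets, octyl glucoside extract) in TBS with 20 mM octyl glucoside, 2 mM MgCl2 and 2 mM CaCl2 binds to plate-coated human fibrinogen (10 µg/mL in TBS) with 10-fold serial peptide dilutions for 3 h at room temperature. Bound receptor is detected with rabbit anti-αIIbβ3, then HRP anti-rabbit IgG, with o-phenylenediamine/H2O2 at pH 5.0. IC50 is reported.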

[2] = target: Integrin alpha-V/beta-5 (Homo sapiens, UniProt P06756+P18084); experiment: Binding affinity against integrin alpha V-beta5 in enzyme linked immunosorbent assay (ELISA); type: protein-complex assay
In short: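 It is added to wells coated with human vitronectin in 0.1 M carbonate, pH 9.6, with 10-fold serial peptide dilutions for 3 h at room temperature. Detection uses rabbit anti-VnR, HRP anti-rabbit IgG and o-phenylenediamine/H2O2.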

[3] = target: Integrin alpha-5/beta-1 (Homo sapiens, UniProt P05556+P08648); experiment: Binding affinity against integrin alpha5-beta1 in enzyme linked immunosorbent assay (ELISA); type: protein-complex assay
[4] = species on record: Homo sapiens; experiment: Inhibition of 10 uM ADP induced platelet aggregation in human platelet rich citreated plasma (PRP); type: functional
In short: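 Aggregation is read as the increase in light transmission in an aggregometer, with platelets used within 3 h of collection. IC50 comes from regression of dose-response curves for inhibition of maximal aggregation, adjusted against a standard run in each experiment.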

Chain of Integrin alpha-5/beta-1 (P05556 21-798 limits assumed): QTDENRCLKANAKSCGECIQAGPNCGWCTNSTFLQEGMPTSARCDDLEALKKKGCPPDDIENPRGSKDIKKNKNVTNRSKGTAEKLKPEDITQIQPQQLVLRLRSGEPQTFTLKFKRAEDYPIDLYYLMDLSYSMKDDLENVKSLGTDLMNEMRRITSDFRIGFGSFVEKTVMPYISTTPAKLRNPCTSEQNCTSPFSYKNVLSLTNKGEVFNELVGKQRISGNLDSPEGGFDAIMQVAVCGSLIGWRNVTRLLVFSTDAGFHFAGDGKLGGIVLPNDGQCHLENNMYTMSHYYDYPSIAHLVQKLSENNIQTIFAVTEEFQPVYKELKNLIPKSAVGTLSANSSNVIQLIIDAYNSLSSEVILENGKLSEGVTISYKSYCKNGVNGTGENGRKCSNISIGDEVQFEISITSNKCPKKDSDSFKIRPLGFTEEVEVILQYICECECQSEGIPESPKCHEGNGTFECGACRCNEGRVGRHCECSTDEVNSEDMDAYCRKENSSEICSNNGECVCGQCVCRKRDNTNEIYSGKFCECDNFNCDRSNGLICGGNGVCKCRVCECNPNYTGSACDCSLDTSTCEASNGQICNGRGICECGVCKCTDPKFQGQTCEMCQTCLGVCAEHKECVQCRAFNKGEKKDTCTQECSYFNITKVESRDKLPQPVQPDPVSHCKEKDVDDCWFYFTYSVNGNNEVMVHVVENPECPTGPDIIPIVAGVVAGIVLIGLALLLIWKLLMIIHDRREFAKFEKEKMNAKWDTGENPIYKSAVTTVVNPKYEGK
Chain of Integrin alpha-5/beta-1 (P08648 42-894 limits assumed): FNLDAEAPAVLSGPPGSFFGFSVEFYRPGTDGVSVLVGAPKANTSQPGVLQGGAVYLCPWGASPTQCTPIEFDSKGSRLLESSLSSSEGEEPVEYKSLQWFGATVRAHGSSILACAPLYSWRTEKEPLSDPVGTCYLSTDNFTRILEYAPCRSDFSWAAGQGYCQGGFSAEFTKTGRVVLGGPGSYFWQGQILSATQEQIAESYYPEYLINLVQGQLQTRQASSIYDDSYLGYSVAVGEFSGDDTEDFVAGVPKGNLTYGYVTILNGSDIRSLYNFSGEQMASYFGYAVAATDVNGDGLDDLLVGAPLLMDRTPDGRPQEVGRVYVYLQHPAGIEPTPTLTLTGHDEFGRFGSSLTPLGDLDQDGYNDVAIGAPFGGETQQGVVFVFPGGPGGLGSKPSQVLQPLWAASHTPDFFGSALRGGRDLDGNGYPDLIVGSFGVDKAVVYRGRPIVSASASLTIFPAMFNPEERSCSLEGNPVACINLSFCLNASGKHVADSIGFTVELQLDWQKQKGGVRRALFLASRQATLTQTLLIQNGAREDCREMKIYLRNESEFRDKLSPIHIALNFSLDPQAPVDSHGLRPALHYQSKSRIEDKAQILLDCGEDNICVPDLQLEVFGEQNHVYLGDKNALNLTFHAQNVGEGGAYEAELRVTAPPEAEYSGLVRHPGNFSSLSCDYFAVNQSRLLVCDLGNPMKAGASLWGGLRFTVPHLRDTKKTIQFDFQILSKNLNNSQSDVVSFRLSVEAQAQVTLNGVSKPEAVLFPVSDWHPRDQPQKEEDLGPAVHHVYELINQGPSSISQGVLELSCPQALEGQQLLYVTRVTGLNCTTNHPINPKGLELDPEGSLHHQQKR
Chain of Integrin alpha-5/beta-1 (P08648 895-1049 limits assumed): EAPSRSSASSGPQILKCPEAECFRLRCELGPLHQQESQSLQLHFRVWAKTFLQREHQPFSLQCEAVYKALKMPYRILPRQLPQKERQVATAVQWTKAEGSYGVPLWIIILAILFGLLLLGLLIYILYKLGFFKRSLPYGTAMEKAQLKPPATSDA
Chain of Integrin alpha-V/beta-5 (P06756 31-889 limits assumed): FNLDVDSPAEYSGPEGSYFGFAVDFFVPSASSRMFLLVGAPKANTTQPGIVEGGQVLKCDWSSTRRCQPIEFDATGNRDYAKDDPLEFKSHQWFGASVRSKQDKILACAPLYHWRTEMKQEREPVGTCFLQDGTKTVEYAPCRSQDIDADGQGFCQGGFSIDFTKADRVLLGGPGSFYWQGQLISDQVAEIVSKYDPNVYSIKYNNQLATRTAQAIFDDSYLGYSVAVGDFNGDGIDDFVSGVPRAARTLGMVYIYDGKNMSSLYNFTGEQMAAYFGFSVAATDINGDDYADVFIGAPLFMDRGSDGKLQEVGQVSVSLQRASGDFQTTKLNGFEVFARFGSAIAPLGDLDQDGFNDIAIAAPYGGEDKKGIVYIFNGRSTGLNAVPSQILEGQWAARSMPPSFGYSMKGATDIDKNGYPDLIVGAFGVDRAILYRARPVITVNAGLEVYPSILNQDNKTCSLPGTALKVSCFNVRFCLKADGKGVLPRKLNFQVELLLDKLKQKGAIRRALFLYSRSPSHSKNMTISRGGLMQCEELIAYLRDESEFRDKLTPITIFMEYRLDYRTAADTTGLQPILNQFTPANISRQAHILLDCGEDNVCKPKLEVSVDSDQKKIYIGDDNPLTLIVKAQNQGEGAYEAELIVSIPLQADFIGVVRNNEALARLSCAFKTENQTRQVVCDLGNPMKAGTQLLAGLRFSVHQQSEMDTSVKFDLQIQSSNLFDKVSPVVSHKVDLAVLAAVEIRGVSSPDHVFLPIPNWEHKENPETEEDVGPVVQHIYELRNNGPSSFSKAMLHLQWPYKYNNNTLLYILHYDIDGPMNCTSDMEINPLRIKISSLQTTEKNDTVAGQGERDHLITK
Chain of Integrin alpha-V/beta-5 (P06756 891-1048 limits assumed): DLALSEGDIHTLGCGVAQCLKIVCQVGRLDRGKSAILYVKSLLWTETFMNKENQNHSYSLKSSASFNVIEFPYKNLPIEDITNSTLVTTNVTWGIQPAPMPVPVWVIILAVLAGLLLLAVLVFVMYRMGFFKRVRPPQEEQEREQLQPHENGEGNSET
Chain of Integrin alpha-V/beta-5 (P18084 24-799 limits assumed): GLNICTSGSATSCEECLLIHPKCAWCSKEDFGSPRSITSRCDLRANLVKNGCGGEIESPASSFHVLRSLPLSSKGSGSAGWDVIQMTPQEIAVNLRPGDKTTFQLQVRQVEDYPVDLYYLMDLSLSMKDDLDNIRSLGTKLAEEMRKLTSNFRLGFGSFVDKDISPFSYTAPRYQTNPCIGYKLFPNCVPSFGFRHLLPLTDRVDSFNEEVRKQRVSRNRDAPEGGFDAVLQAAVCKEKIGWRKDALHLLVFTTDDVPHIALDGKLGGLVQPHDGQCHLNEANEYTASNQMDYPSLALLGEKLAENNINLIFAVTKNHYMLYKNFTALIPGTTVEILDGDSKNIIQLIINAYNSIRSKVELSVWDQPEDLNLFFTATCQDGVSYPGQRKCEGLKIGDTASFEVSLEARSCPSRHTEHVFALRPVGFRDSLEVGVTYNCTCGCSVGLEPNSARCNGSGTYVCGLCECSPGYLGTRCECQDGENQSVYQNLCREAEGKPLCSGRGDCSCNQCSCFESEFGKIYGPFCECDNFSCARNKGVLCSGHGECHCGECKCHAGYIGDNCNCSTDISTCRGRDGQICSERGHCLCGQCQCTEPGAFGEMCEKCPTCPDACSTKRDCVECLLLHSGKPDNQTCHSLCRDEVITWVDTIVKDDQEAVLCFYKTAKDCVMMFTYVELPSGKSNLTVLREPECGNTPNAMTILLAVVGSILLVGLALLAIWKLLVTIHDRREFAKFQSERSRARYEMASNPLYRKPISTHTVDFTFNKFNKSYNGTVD

Structure (SMILES) | IC50 [1] [nM] | IC50 [2] [nM] | IC50 [3] [nM] | IC50 [4] [nM]
N=C(N)NCCC[C@H](NC(=O)[C@@H]1CSSC2(CCCCC2)[C@H](NC(=O)[C@@H](N)CCCNC(=N)N)C(=O)NCC(=O)N[C@@H](Cc2c[nH]cn2)C(=O)N[C@@H](CCCNC(=N)N)C(=O)NCC(=O)N[C@@H](CC(=O)O)C(=O)N[C@@H](Cc2ccc(I)cc2)C(=O)N[C@@H](CCCNC(=N)N)C(=O)N1)C(=O)O | 10 | 4030 | 4190 | –
CC(C)C[C@@H]1NC(=O)[C@H](CC(=O)O)NC(=O)CNC(=O)[C@H](CCCNC(=N)N)NC(=O)[C@H](Cc2c[nH]cn2)NC(=O)CNC(=O)[C@H](NC(=O)CN)C(C)(C)SSC[C@@H](C(=O)N[C@@H](C)C(=O)O)NC(=O)[C@H](CCCNC(=N)N)NC1=O (stereo in doubt; 2) | 150 | – | – | –
CC[C@H](C)[C@@H]1NC(=O)[C@@H](NC(C)=O)CSSC[C@@H](C(N)=O)NC(=O)[C@H](CCCN=C(N)N)NC(=O)[C@H](Cc2ccc([N+](=O)[O-])cc2)NC(=O)[C@H](CC(=O)O)NC(=O)CNC(=O)[C@H](CCCN=C(N)N)NC(=O)[C@@H]2CCCN2C1=O | 430 | 4300 | 1200 | 210
CC(C)C[C@@H]1NC(=O)[C@H](CC(=O)O)NC(=O)CNC(=O)[C@H](CCCNC(=N)N)NC(=O)[C@H](Cc2c[nH]cn2)NC(=O)CNC(=O)[C@H](NC(=O)[C@@H](N)CCCNC(=N)N)C(C)(C)SSC[C@@H](C(=O)N[C@@H](CCCNC(=N)N)C(=O)O)NC(=O)[C@H](CCCNC(=N)N)NC1=O | 150 | 10000 | – | 4100
NC(N)=NCCC[C@H](NC(=O)[C@@H]1CSSC2(CCCCC2)[C@H](NC(=O)[C@@H](N)CCCN=C(N)N)C(=O)NCC(=O)N[C@@H](Cc2c[nH]cn2)C(=O)N[C@@H](CCCN=C(N)N)C(=O)NCC(=O)N[C@@H](CC(=O)O)C(=O)N[C@@H](Cc2ccccc2)C(=O)N[C@@H](CCCN=C(N)N)C(=O)N1)C(=O)O | 40 | – | – | 620
CC(C)C[C@@H]1NC(=O)[C@H](CC(=O)O)NC(=O)CNC(=O)[C@H](CCCNC(=N)N)NC(=O)[C@H](Cc2c[nH]cn2)NC(=O)CNC(=O)[C@@H](NC(=O)[C@@H](N)CCCNC(=N)N)C(C)(C)SSC[C@@H](C(=O)N[C@@H](CCCNC(=N)N)C(=O)O)NC(=O)[C@H](CCCNC(=N)N)NC1=O | 40 | 4930 | – | 9600
NC(N)=NCCC[C@H](NC(=O)[C@@H]1CSSC2(CCCCC2)[C@H](NC(=O)[C@@H](N)CCCN=C(N)N)C(=O)NCC(=O)N[C@@H](Cc2c[nH]cn2)C(=O)N[C@@H](CCCN=C(N)N)C(=O)NCC(=O)N[C@@H](CC(=O)O)C(=O)N[C@@H](c2ccccc2)C(=O)N[C@@H](CCCN=C(N)N)C(=O)N1)C(=O)O | 20 | – | – | 680
CC(=O)N[C@H]1CSSC[C@@H](C(N)=O)NC(=O)[C@H](CCCN=C(N)N)NC(=O)[C@H](Cc2ccc([N+](=O)[O-])cc2)NC(=O)[C@H](CC(=O)O)NC(=O)CNC(=O)[C@H](CCCN=C(N)N)NC(=O)[C@@H]2CCCN2C(=O)[C@H](CC(N)=O)NC1=O | 17 | 4800 | – | 840
COc1ccc(C[C@@H]2NC(=O)[C@H](CC(=O)O)NC(=O)CNC(=O)[C@H](CCCNC(=N)N)NC(=O)[C@H](Cc3c[nH]cn3)NC(=O)CNC(=O)[C@@H](NC(=O)[C@@H](N)CCCNC(=N)N)C3(CCCCC3)SSC[C@@H](C(=O)N[C@@H](CCCNC(=N)N)C(=O)O)NC(=O)[C@H](CCCNC(=N)N)NC2=O)cc1 | 20 | 1050 | 980 | –
CC[C@H](C)[C@@H]1NC(=O)[C@@H](NC(C)=O)CSSC[C@@H](C(N)=O)NC(=O)[C@H](CCCNC(=N)N)NC(=O)[C@H](Cc2ccc(O)cc2)NC(=O)[C@H](CC(=O)O)NC(=O)CNC(=O)[C@H](CCCNC(=N)N)NC(=O)[C@@H]2CCCN2C1=O (Ac-CIPRGDYRC-NH2; disulfide 1-9) | 3 | > 10000 | 4500 | –
COc1ccc(C[C@@H]2NC(=O)[C@H](CC(=O)O)NC(=O)CNC(=O)[C@H](CCCNC(=N)N)NC(=O)[C@@H]3CCCN3C(=O)[C@H](CC(N)=O)NC(=O)[C@@H](NC(C)=O)CSSC[C@@H](C(N)=O)NC(=O)[C@H](CC(C)C)NC2=O)cc1 | – | 7140 | – | 7600
CCCCOc1ccc(C[C@@H]2NC(=O)[C@H](CC(=O)O)NC(=O)CNC(=O)[C@H](CCCNC(=N)N)NC(=O)[C@@H]3CCCN3C(=O)[C@H]([C@@H](C)CC)NC(=O)[C@@H](NC(C)=O)CSSC[C@@H](C(N)=O)NC(=O)[C@H](CCCNC(=N)N)NC2=O)cc1 | 16 | > 10000 | 6000 | –
NC(N)=NCCC[C@H](NC(=O)[C@@H]1CSSC2(CCCCC2)[C@H](NC(=O)[C@@H](N)CCCN=C(N)N)C(=O)NCC(=O)N[C@@H](Cc2c[nH]cn2)C(=O)N[C@@H](CCCN=C(N)N)C(=O)NCC(=O)N[C@@H](CC(=O)O)C(=O)N[C@@H](Cc2ccc3ccccc3c2)C(=O)N[C@@H](CCCN=C(N)N)C(=O)N1)C(=O)O | 70 | – | 7720 | 440
COc1ccc(C[C@@H]2NC(=O)[C@H](CC(=O)O)NC(=O)CNC(=O)[C@H](CCCNC(=N)N)NC(=O)[C@H](Cc3ccc(O)cc3)NC(=O)CNC(=O)[C@@H](NC(=O)[C@@H](N)CCCNC(=N)N)C3(CCCCC3)SSC[C@@H](C(=O)N[C@@H](CCCNC(=N)N)C(=O)O)NC(=O)[C@H](CCCNC(=N)N)NC2=O)cc1 | – | 8800 | – | 850
CC(C)C[C@@H]1NC(=O)[C@H](CC(=O)O)NC(=O)CNC(=O)[C@H](CCCNC(=N)N)NC(=O)[C@H](Cc2c[nH]cn2)NC(=O)CNC(=O)[C@@H](NC(=O)[C@@H](N)CCCNC(=N)N)C2(CCCC2)SSC[C@@H](C(=O)N[C@@H](CCCNC(=N)N)C(=O)O)NC(=O)[C@H](CCCNC(=N)N)NC1=O | 30 | 340 | – | 4100
COc1ccc(C[C@@H]2NC(=O)[C@H](CC(=O)O)NC(=O)CNC(=O)[C@H](CCCNC(=N)N)NC(=O)[C@@H](Cc3ccc(O)cc3)NC(=O)CNC(=O)[C@@H](NC(=O)[C@@H](N)CCCNC(=N)N)C3(CCCCC3)SSC[C@@H](C(=O)N[C@@H](CCCNC(=N)N)C(=O)O)NC(=O)[C@H](CCCNC(=N)N)NC2=O)cc1 | – | 10000 | – | 520
CC[C@H](C)[C@@H]1NC(=O)[C@@H](NC(C)=O)CSSC[C@@H](C(N)=O)NC(=O)[C@H](CCCN=C(N)N)NC(=O)[C@H](Cc2ccccc2)NC(=O)[C@H](CC(=O)O)NC(=O)CNC(=O)[C@H](CCCN=C(N)N)NC(=O)[C@@H]2CCCN2C1=O (Ac-CIPRGDFRC-NH2; disulfide 1-9) | 14 | 10000 | 2100 | 450
CC[C@H](C)[C@@H]1NC(=O)[C@H](NC(C)=O)C(C)(C)SSC[C@@H](C(N)=O)NC(=O)[C@H](CCCNC(=N)N)NC(=O)[C@H](Cc2ccc(OC)cc2)NC(=O)[C@H](CC(=O)O)NC(=O)CNC(=O)[C@H](CCCNC(=N)N)NC(=O)[C@@H]2CCCN2C1=O | 2 | – | – | 280
CC(C)C[C@@H]1NC(=O)[C@H](CC(=O)O)NC(=O)CNC(=O)[C@H](CCCNC(=N)N)NC(=O)[C@H](Cc2c[nH]cn2)NC(=O)CNC(=O)[C@@H](NC(=O)[C@@H](N)CCCNC(=N)N)C2(CCCCC2)SSC[C@@H](C(=O)N[C@@H](CCCNC(=N)N)C(=O)O)NC(=O)[C@H](CCCNC(=N)N)NC1=O | 400 | 1580 | – | 3000
COc1ccc(C[C@@H]2NC(=O)[C@H](CC(=O)O)NC(=O)CNC(=O)[C@H](CCCN=C(N)N)NC(=O)[C@H](Cc3c[nH]cn3)NC(=O)[C@H](CCCN=C(N)N)NC(=O)[C@@H](NC(=O)[C@@H](N)CCCN=C(N)N)C3(CCCCC3)SSC[C@@H](C(=O)N[C@@H](CCCN=C(N)N)C(=O)O)NC(=O)[C@H](CCCN=C(N)N)NC2=O)cc1 | 70 | – | – | 440
CC(C)C[C@@H]1NC(=O)[C@H](CC(=O)O)NC(=O)CNC(=O)[C@H](CCCNC(=N)N)NC(=O)[C@H](Cc2c[nH]cn2)NC(=O)CNC(=O)CC2(CCCCC2)SSC[C@@H](C(=O)N[C@@H](C)C(=O)O)NC(=O)[C@H](CCCNC(=N)N)NC1=O (GHRGDLRCA-OH; linker N-8 via X1) | 20 | 10000 | – | 5900
CCCCOc1ccc(C[C@@H]2NC(=O)[C@H](CC(=O)O)NC(=O)CNC(=O)[C@H](CCCNC(=N)N)NC(=O)[C@@H]3CCCN3C(=O)[C@H](CC(N)=O)NC(=O)[C@@H](NC(C)=O)CSSC[C@@H](C(N)=O)NC(=O)[C@H](CCCNC(=N)N)NC2=O)cc1 | – | 10000 | – | 100
CCCCOc1ccc(C[C@@H]2NC(=O)[C@H](CC(=O)O)NC(=O)CNC(=O)[C@H](CCCNC(=N)N)NC(=O)[C@H](Cc3c[nH]cn3)NC(=O)CNC(=O)[C@@H](NC(=O)[C@@H](N)CCCNC(=N)N)C3(CCCCC3)SSC[C@@H](C(=O)N[C@@H](CCCNC(=N)N)C(=O)O)NC(=O)[C@H](CCCNC(=N)N)NC2=O)cc1 | 30 | – | – | 350
COc1ccc(C[C@@H]2NC(=O)[C@H](CC(=O)O)NC(=O)CNC(=O)[C@H](CCCN=C(N)N)NC(=O)[C@@H]3CCCN3C(=O)[C@H](CC(N)=O)NC(=O)CC3(CCCCC3)SSC[C@@H](C(N)=O)NC(=O)[C@H](CCCN=C(N)N)NC2=O)cc1 (NPRGDY(Me)RC-NH2; linker N-8 via X1) | – | 4900 | – | 170
N=C(N)NCCC[C@H](NC(=O)[C@@H]1CSSC2(CCCCC2)[C@H](NC(=O)[C@@H](N)CCCNC(=N)N)C(=O)NCC(=O)N[C@@H](Cc2c[nH]cn2)C(=O)N[C@@H](CCCNC(=N)N)C(=O)NCC(=O)N[C@@H](CC(=O)O)C(=O)N[C@@H](Cc2ccc(Cl)cc2)C(=O)N[C@@H](CCCNC(=N)N)C(=O)N1)C(=O)O | – | 15300 | 870 | 730
